Key:
Liver microsome [1] = assay: Drug metabolism in human liver microsomes assessed as BMS-572273 metabolite level at 100 uM after 1 hr in presence of NADPH; type: ADME
Summary of the method: (§1)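 Liver microsomes (1 mg/ml protein) in 100 mM phosphate buffer with 100 µM test compound. Reaction started by adding NADPH (1 mM), then run at 37°C for 1 h in a shaking water bath, in duplicate. Controls lacked microsomal protein or NADPH; 7-ethoxycoumarin (100 µM) was the positive control. Metabolites identified by LC/MS/MS.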

[2] = Drug metabolism in cynomolgus monkey cryopreserved hepatocytes assessed as DPH-124921 metabolite level at 25 uM after 3 hrs by LC-MS/MS analysis; type: ADME, cell-based, Macaca fascicularis, Hepatocyte
Summary of the method: (§2)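 Mouse, rat, dog, monkey and human hepatocytes (trypan blue viability checked) at 1.0×10^6 cells/ml in Krebs-Henseleit buffer were incubated with 25 µM compound, in duplicate. Conditions were 37°C, 95/5 O2/CO2, orbital shaking, 3 h. 7-Ethoxycoumarin and 7-hydroxycoumarin (100 µM) served as positive controls, with a cell-free negative control. Reactions were quenched with ice-cold acetonitrile, then sonicated and centrifuged; supernatants were analysed by LC/MS/MS.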

Hepatocyte [3] = assay: Detection of compound level in human cryopreserved hepatocytes treated with 25 uM of BMS-562086 after 3 hrs by LC-MS/MS analysis; type: ADME, cell-based; summary of the method: as §2
Liver microsome [4] = assay: Drug metabolism in dog liver microsomes assessed as BMS-572273 metabolite level at 100 uM after 1 hr in presence of NADPH; type: ADME, Canis lupus familiaris
Summary of the method: (§3)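 Mouse, rat, dog, monkey and human liver microsomes (1 mg/ml protein) were incubated with 100 µM compound in 100 mM phosphate buffer. Reactions were started with 1 mM NADPH and run 1 h at 37°C in duplicate. Controls lacked protein or NADPH, plus a 7-ethoxycoumarin (100 µM) positive control. Metabolites were identified by LC/MS/MS.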

[5] = Drug metabolism in mouse liver microsomes at 100 uM after 1 hr in presence of NADPH; type: ADME; summary of the method: as §1
[6] = Detection of compound level in beagle dog hepatocytes treated with 25 uM of BMS-562086 after 3 hrs by LC-MS/MS analysis; type: ADME, cell-based, Canis lupus familiaris, Hepatocyte; summary of the method: as §2
Liver microsome [7] = assay: Drug metabolism in rat liver microsomes assessed as DPH-124921 metabolite level at 100 uM after 1 hr in presence of NADPH; type: ADME; summary of the method: as §1
[8] = Drug metabolism in rat hepatocytes assessed as BMS-572273 metabolite level at 25 uM after 3 hrs by LC-MS/MS analysis; type: ADME, cell-based, Hepatocyte
Summary of the method: (§4)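 Hepatocytes checked for viability by trypan blue exclusion, then diluted in Krebs-Henseleit buffer to 1.0 × 10^6 cells/ml. Incubated in duplicate with 25 µM compound at 37°C for 3 h on an orbital shaker (80 rpm) under 95/5 O2/CO2. Negative control had no cells. Stopped with ice-cold acetonitrile, sonicated, centrifuged; supernatant analysed by LC/MS/MS.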

Liver microsome [9] = assay: Drug metabolism in human liver microsomes at 100 uM after 1 hr in presence of NADPH; type: ADME; summary of the method: as §1
[10] = Drug metabolism in human cryopreserved hepatocytes assessed as DPH-123554 metabolite level at 25 uM after 3 hrs by LC-MS/MS analysis; type: ADME, cell-based, Hepatocyte; summary of the method: as §4
[11] = Drug metabolism in mouse liver microsomes assessed as BMS-572273 metabolite level at 100 uM after 1 hr in presence of NADPH; type: ADME; summary of the method: as §1
Hepatocyte [12] = assay: Detection of compound level in rat hepatocytes treated with 25 uM of BMS-562086 after 3 hrs by LC-MS/MS analysis; type: ADME, cell-based; summary of the method: as §2
[13] = Drug metabolism in cynomolgus monkey cryopreserved hepatocytes assessed as DPH-123554 metabolite level at 25 uM after 3 hrs by LC-MS/MS analysis; type: ADME, cell-based, Macaca fascicularis, Hepatocyte; summary of the method: as §2
Liver microsome [14] = assay: Drug metabolism in rat liver microsomes at 100 uM after 1 hr in presence of NADPH; type: ADME; summary of the method: as §1
Liver microsome [15] = assay: Drug metabolism in rat liver microsomes assessed as DPH-123554 metabolite level at 100 uM after 1 hr in presence of NADPH; type: ADME; summary of the method: as §1
[16] = Drug metabolism in cynomolgus monkey liver microsomes assessed as DPH-124921 metabolite level at 100 uM after 1 hr in presence of NADPH; type: ADME, Macaca fascicularis; summary of the method: as §3
[17] = Drug metabolism in human cryopreserved hepatocytes assessed as BMS-572273 metabolite level at 25 uM after 3 hrs by LC-MS/MS analysis; type: ADME, cell-based, Hepatocyte; summary of the method: as §4
Serum [18] = assay: Metabolic stability in dog serum after 3 hrs by equilibrium dialysis; type: ADME, cell-free, Canis lupus familiaris
Summary of the method: (§5)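 Stability assessed in the serum samples from the equilibrium-dialysis setup: compound at final 12.8, 25.6 and 38.5 µM, dialysed against 134 mM phosphate buffer, pH 7.4, at 37°C with rotation at 20 rpm. Samples monitored for degradants over the 3-h incubation.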

[19] = AUC (infinity) in chimpanzee at 1 mg/kg, po; type: ADME, organism-based, Pan troglodytes; set-up: dose 1 mg/kg, route oral, time infinity; details: plasma
Summary of the method: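 Two fasted male chimpanzees (58, 72 kg) received 1 mg/kg orally as a suspension in 0.5% methylcellulose/orange drink with 1% Tween 80 (1:1). Blood was sampled 0-96 h post-dose. Plasma was assayed by validated LC/MS/MS (LLOQ 1.00 ng/ml). Noncompartmental analysis gave AUC(INF) by the mixed log-linear trapezoidal method, with Cmax observed directly; values are mean (min, max).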

[20] = biological target: T1, Corticotropin-releasing factor-binding protein (Homo sapiens, UniProt P24387); assay: Binding affinity to CRF-binding protein (unknown origin)
T1 sequence (P24387 whole entry): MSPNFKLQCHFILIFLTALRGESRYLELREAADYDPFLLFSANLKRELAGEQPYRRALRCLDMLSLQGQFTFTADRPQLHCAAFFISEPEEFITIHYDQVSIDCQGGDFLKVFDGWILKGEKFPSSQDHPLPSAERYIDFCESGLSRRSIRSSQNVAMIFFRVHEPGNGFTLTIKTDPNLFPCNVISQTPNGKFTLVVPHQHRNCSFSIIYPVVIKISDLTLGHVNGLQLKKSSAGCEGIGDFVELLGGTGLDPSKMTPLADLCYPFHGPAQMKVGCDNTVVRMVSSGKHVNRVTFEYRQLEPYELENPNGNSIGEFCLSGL

[21] = AUC (infinity) in Sprague-Dawley rat at 1 mg/kg, iv; type: ADME, organism-based; set-up: time infinity, dose 1 mg/kg, route intravenous; details: plasma
Summary of the method: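 Male Sprague-Dawley rats (n=3 per route, 0.34-0.35 kg, cannulated), fasted ~18 h pre-dose and 4 h post-dose. Dosing was 1 mg/kg IV bolus in 20% ethanol/saline via the jugular cannula, or 5 mg/kg oral gavage in 0.5% aqueous methylcellulose. Jugular blood was sampled 0-96 h. Plasma was assayed by validated LC/MS/MS (LLOQ 1.00 ng/ml), and AUC(INF) was derived by noncompartmental mixed log-linear trapezoidal analysis.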

Serum [22] = assay: Metabolic stability in human serum after 3 hrs by equilibrium dialysis; type: ADME, cell-free; summary of the method: as §5
[23] = Drug metabolism in human cryopreserved hepatocytes assessed as 7-hydroxycoumarin formation at 25 uM after 3 hrs by HPLC analysis; type: ADME, cell-based, Hepatocyte
[24] = Drug metabolism in beagle dog hepatocytes assessed as 7-hydroxycoumarin formation at 25 uM after 3 hrs by HPLC analysis; type: ADME, cell-based, Canis lupus familiaris, Hepatocyte

| Structure (SMILES) | Drug metabolism (Liver microsome [1]) | Drug metabolism [2] | Drug metabolism (Hepatocyte [3]) | Drug metabolism (Liver microsome [4]) | Drug metabolism [5] | Drug metabolism [6] | Drug metabolism (Liver microsome [7]) | Drug metabolism [8] | Drug metabolism (Liver microsome [9]) | Drug metabolism [10] | Drug metabolism [11] | Drug metabolism (Hepatocyte [12]) | Drug metabolism [13] | Drug metabolism (Liver microsome [14]) | Drug metabolism (Liver microsome [15]) | Drug metabolism [16] | Drug metabolism [17] | further results |
| --- | --- | --- | --- | --- | --- | --- | --- | --- | --- | --- | --- | --- | --- | --- | --- | --- | --- | --- |
| COc1ccc(-c2c(C)nn3c(O)nc(C)nc23)c(C)n1 | metabolite_detected | metabolite_detected | metabolite_detected | metabolite_detected | metabolite_detected | metabolite_detected | metabolite_detected | metabolite_detected | metabolite_detected | metabolite_detected | metabolite_detected | metabolite_detected | metabolite_detected | metabolite_detected | metabolite_detected | metabolite_detected | metabolite_detected |  |
| CC[C@@H](C)Nc1nc(C)nc2c(-c3ccc(OC)nc3C)c(C)nn12 [PEXACERFONT] | metabolite_detected | metabolite_detected | metabolite_detected | metabolite_detected | metabolite_detected | metabolite_detected | metabolite_detected | metabolite_detected | metabolite_detected | metabolite_detected | metabolite_detected | metabolite_detected | metabolite_detected | metabolite_detected | metabolite_detected | metabolite_detected | metabolite_detected | Stability (Serum [18]): Stable; AUC(0-inf) [19]: 13.9 µM·h; IC50 [20]: > 1000 nM; AUC(0-inf) [21]: 2.9 µM·h; Stability (Serum [22]): Stable; Drug metabolism [23]: metabolite_detected; Drug metabolism [24]: metabolite_detected |
| CC[C@@H](C)Nc1nc(C)nc2c(-c3ccc(O)nc3C)c(C)nn12 | metabolite_detected | metabolite_detected | metabolite_detected | metabolite_detected | metabolite_detected | metabolite_detected | metabolite_detected | metabolite_detected | metabolite_detected | metabolite_detected | metabolite_detected | metabolite_detected | metabolite_detected | metabolite_detected | metabolite_detected | metabolite_detected | metabolite_detected |  |
| COc1ccc(-c2c(C)nn3c(N)nc(C)nc23)c(C)n1 | metabolite_detected | metabolite_detected | metabolite_detected | metabolite_detected | metabolite_detected | metabolite_detected | metabolite_detected | metabolite_detected | metabolite_detected | metabolite_detected | metabolite_detected | metabolite_detected | metabolite_detected | metabolite_detected | metabolite_detected | metabolite_detected | metabolite_detected |  |
